# Measured values from different studies.
# Protocols differ between the studies behind these lines.
# Target: Serine/threonine-protein kinase RIO2 (RIOK2, Homo sapiens, UniProt Q9BVS4)
Structure (SMILES),test,conditions,remaining binding
CCOC(=O)c1cc2cc(-c3cc(C(=O)NCc4ccc(C(=O)O)cc4)nn3C)ccc2[nH]1,"cell-free assay, competition with immobilised ligand",0.1 µM,100%
Cc1cnn2ncc(-c3ccnc(N(C)C)n3)c2c1,binding,1 µM,92%
C=CC(=O)N1CCC(C(=O)NCC(=O)N2CCN(c3nc(-c4cnc(N)nc4C(F)F)nc(N4CCOCC4)n3)CC2)CC1,"binding, competition with immobilised ligand",1 µM,83%
Nc1ncc2c(n1)-c1c([nH]c3ccc(C#CC4CC4)cc13)CCCC2,"binding, competition with immobilised ligand",1 µM,77%
N[C@@H]1CCN(c2nccc(-c3cnn4ncccc34)n2)C1,binding,1 µM,37%
CC(=O)N1CCC(c2ccc(C(=O)NC3=NCCN3)cc2C(F)(F)F)CC1,"cell-free assay, competition with immobilised ligand",1 µM,93%
O=C(c1ccc(Nc2ncc(Cl)c(-c3ccc(Cl)s3)n2)cc1)N1CCC(N2CCCC2)CC1,"binding, competition with immobilised ligand",1 µM,49%
CS(=O)(=O)N1CCCC(NC(=O)[C@H](CCC2CCCCC2)NC(=O)c2ccc(CNc3ncnc4c3nnn4-c3ccccc3)cc2)C1 (some centres unmarked),"cell-free assay, competition with immobilised ligand",0.1 µM,99%
Cc1cnc(Nc2ccc(C(=O)N3CCC(N4CCCC4)CC3)cc2)nc1-c1cc2ccccc2s1,"binding, competition with immobilised ligand",1 µM,40%
CCS(=O)(=O)c1cc2cc(C[C@](O)(CC(C)(C)c3ccc(F)cc3C(N)=O)C(F)(F)F)[nH]c2cn1,"cell-free assay, competition with immobilised ligand",1 µM,100%
C[C@@H]1CN(c2ccc3ncc(-c4ccc5[nH]nc(C6CC6)c5c4)n3n2)C[C@H](C)O1,"binding, competition with immobilised ligand",50 nM,76%
CN(C)c1ncc(F)c(-c2cnn3ncccc23)n1,binding,1 µM,78%
COc1ncc2cc3ccccc3nc2c1C#N,"cell-free assay, competition with immobilised ligand",5 µM,91%
CNC(=O)[C@@H]1CC[C@@H](n2c(-c3ccc4cnccc4c3)nc3ccc(C(=O)NCc4cccc(C(N)=O)c4)cc32)C1,"binding, competition with immobilised ligand",1 µM,97%
O=c1nc(-c2ccccn2)sc2ccccc12,"binding, competition with immobilised ligand",1 µM,94%
C[C@@H](c1ccc(-n2cnc3c(N)ncnc32)cc1)N1CCc2nn(C)c(Cc3ccccc3)c2C1=O,"binding, competition with immobilised ligand",0.1 µM,97%
CC1=C(C#N)C(c2ccc3c(c2)c(NC(=O)c2ccccc2C)nn3C)C(C#N)=C(C)N1,"cell-free assay, competition with immobilised ligand",1 µM,65%
CN(C)c1nccc(-c2cnn3ncccc23)n1,binding,1 µM,84%
O=C(Nc1c[nH]nc1C(=O)NC1CCNCC1)c1cc(F)cc(F)c1,"binding, competition with immobilised ligand",1 µM,100%
C[C@H]1CCN(c2nccc(-c3cnn4ncccc34)n2)C1,binding,1 µM,90%
O=C(c1ccc(Nc2ncc(Cl)c(-c3cc4ccccc4s3)n2)cc1)N1CCC(N2CCCC2)CC1,"binding, competition with immobilised ligand",1 µM,40%
COc1ccnn2ncc(-c3ccnc(N(C)C)n3)c12,binding,1 µM,63%
CNC(=O)Nc1ccc2c(c1)[C@@]1(CC2)OC(=O)N(CC(=O)N(Cc2ccc(F)cc2)[C@@H](C)C(F)(F)F)C1=O,"cell-free assay, competition with immobilised ligand",1 µM,83%
